≈ marks a conversion by molar mass, not a printed value. Values belong to the compound of their own block, whether it stands above or below them.
How the values were obtained:
Assay type in all cases: functional, cell-based
LNCaP = assay: Antitumor activity against human LNCAP cells
How it was run: (§1)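 SRB growth assay. Stock cultures grown in T-25 flasks in RPMI-1640 with […], 0.25% sodium bicarbonate, 10% FBS and 100 µg/mL kanamycin. Freshly trypsinized cells seeded at 1500-7500 per well, compounds added from DMSO-diluted stock, 3 days culture. Attached cells fixed with cold 50% TCA, stained with 0.4% SRB, bound dye solubilized, absorbance read at 562 nm. EC50 = concentration reducing growth 50%, mean of at least three independent determinations.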

KB = assay: Antitumor activity against human KB cells; how it was run: as §1
[1] = Antitumor activity against human KB-VIN cells; conditions: KBVIN; how it was run: as §1
A-431 = assay: Antitumor activity against human A431 cells; how it was run: as §1
A549 = assay: Antitumor activity against human A549 cells; how it was run: as §1
HCT-8 = assay: Antitumor activity against human HCT8 cells; how it was run: as §1
PC-3 = assay: Antitumor activity against human PC3 cells; how it was run: as §1
ZR-75-1 = assay: Antitumor activity against human ZR751 cells; how it was run: as §1
1A9 = assay: Antitumor activity against human 1A9 cells; how it was run: as §1
DU-145 = assay: Antitumor activity against human DU145 cells; how it was run: as §1
HCT-116 = assay: Antitumor activity against human HCT116 cells; how it was run: as §1

Compound: C[C@]12C(=O)C=CCC1=CC[C@@H]1[C@@H]2CC[C@]2(O)C(=O)O[C@@]3(C)[C@H]4C[C@]5(C)[C@@H](CO[C@@]16O[C@@]32[C@H]5C6=O)C(=O)O4 [PHYSALIN B]
EC50 (LNCaP): 5.3 µg/mL (≈ 10.4 µM)
EC50 (KB): 3 µg/mL (≈ 5.88 µM)
EC50 [1]: 1.3 µg/mL (≈ 2.55 µM)
EC50 (A-431): 1.8 µg/mL (≈ 3.53 µM)
EC50 (A549): 5.9 µg/mL (≈ 11.6 µM)
EC50 (HCT-8): 1.5 µg/mL (≈ 2.94 µM)
EC50 (PC-3): 0.9 µg/mL (≈ 1.76 µM)
EC50 (ZR-75-1): 2.6 µg/mL (≈ 5.09 µM)

Compound: C[C@@]12C[C@H]3OC(=O)[C@@H]1CO[C@@]14O[C@]5([C@H]2C1=O)[C@@](O)(CC[C@H]1[C@H]4C[C@@H](O)[C@@]2(O)CC=CC(=O)[C@]12C)C(=O)O[C@@]35C [PHYSALIN D]
EC50 (LNCaP): 1.3 µg/mL (≈ 2.39 µM)
EC50 (KB): 1.2 µg/mL (≈ 2.2 µM)
EC50 [1]: 7 µg/mL (≈ 12.9 µM)
EC50 (A-431): 1.4 µg/mL (≈ 2.57 µM)
EC50 (A549): 1.6 µg/mL (≈ 2.94 µM)
EC50 (HCT-8): 1.2 µg/mL (≈ 2.2 µM)
EC50 (PC-3): 1.6 µg/mL (≈ 2.94 µM)
EC50 (ZR-75-1): 0.4 µg/mL (≈ 0.735 µM)

Compound: C[C@@]12C[C@H]3OC(=O)[C@@H]1CO[C@]14O[C@]5([C@H]2C1=O)[C@@](O)(CC[C@H]1[C@H]4C[C@H]2O[C@]24CC=CC(=O)[C@]14C)C(=O)O[C@@]35C [PHYSALIN F]
EC50 (LNCaP): 1 µg/mL (≈ 1.9 µM)
EC50 (KB): 0.9 µg/mL (≈ 1.71 µM)
EC50 [1]: 1.9 µg/mL (≈ 3.61 µM)
EC50 (A-431): 1.1 µg/mL (≈ 2.09 µM)
EC50 (A549): 1.3 µg/mL (≈ 2.47 µM)
EC50 (HCT-8): 1 µg/mL (≈ 1.9 µM)
EC50 (PC-3): 1.1 µg/mL (≈ 2.09 µM)
EC50 (ZR-75-1): 0.3 µg/mL (≈ 0.57 µM)

Compound: C[C@@]12C[C@H]3OC(=O)[C@@H]1CO[C@@]14O[C@]5(C2C1=O)[C@@](O)(CC[C@H]1[C@H]4C[C@@H]2O[C@@]24CC=CC(=O)[C@]14C)C(=O)O[C@@]35C [PHYSALIN J]
EC50 (A-431): 17 µg/mL (≈ 32.3 µM)

EC50 (LNCaP): 15.9 µg/mL (≈ 28.5 µM)
EC50 (KB): 11.9 µg/mL (≈ 21.3 µM)
EC50 [1]: 20 µg/mL (≈ 35.8 µM)
EC50 (A-431): 13.4 µg/mL (≈ 24 µM)
EC50 (A549): 16.3 µg/mL (≈ 29.2 µM)
EC50 (HCT-8): 11.1 µg/mL (≈ 19.9 µM)
EC50 (PC-3): 18.1 µg/mL (≈ 32.4 µM)
EC50 (ZR-75-1): 8.2 µg/mL (≈ 14.7 µM)
Compound: CO[C@@H]1CC(=O)[C@]2(C)[C@H]3CC[C@@]4(O)C(=O)O[C@@]5(C)[C@H]6C[C@@]7(C)C8C(=O)[C@@](OC[C@H]7C(=O)O6)(O[C@]845)[C@@H]3C[C@H]3O[C@]32C1 [PHYSALIN U]

EC50 (1A9): 9.2 µg/mL (≈ 16.9 µM)
Compound: CO[C@@H]1CC(=O)[C@@]2(C)[C@@H](CC[C@@H]3[C@@H]2CC[C@@]2(O)C(=O)O[C@@]4(C)[C@H]5C[C@@]6(C)C7C(=O)[C@@]3(OC[C@H]6C(=O)O5)O[C@]724)C1 [PHYSALIN W]

Compound: CC1=C(C)C(=O)OC([C@](C)(O)[C@]2(O)C[C@H](O)[C@@]3(O)[C@@H]4C[C@H]5O[C@]56[C@@H](O)C=CC(=O)[C@]6(C)[C@H]4CC[C@@]32C)C1 (stereo partly specified) [WITHANGULATIN B]
EC50 (DU-145): 1.3 µg/mL (≈ 2.51 µM)
EC50 (1A9): 0.2 µg/mL (≈ 0.386 µM)
EC50 (HCT-116): 0.4 µg/mL (≈ 0.771 µM)
EC50 (LNCaP): 0.2 µg/mL (≈ 0.386 µM)

Compound: CO[C@H]1C[C@@](O)([C@@](C)(O)C2CC(C)=C(C)C(=O)O2)[C@@]2(C)CC[C@H]3[C@@H](C[C@H]4O[C@]45[C@@H](O)CCC(=O)[C@]35C)[C@]12O (stereo partly specified) [WITHANGULATIN C]
EC50 (1A9): 6.5 µg/mL (≈ 12.2 µM)
EC50 (HCT-116): 11.4 µg/mL (≈ 21.3 µM)
EC50 (LNCaP): 13.9 µg/mL (≈ 26 µM)

Compound: CC1=C(C)C(=O)OC([C@](C)(O)[C@]2(O)[C@@H](O)C[C@@]3(O)[C@@H]4C[C@@H](O)[C@@]5(O)[C@@H](O)C=CC(=O)[C@]5(C)[C@H]4CC[C@]23C)C1 (stereo partly specified) [WITHANGULATIN G]
EC50 (1A9): 18.8 µg/mL (≈ 35 µM)
EC50 (LNCaP): 13.4 µg/mL (≈ 25 µM)

Compound: CO[C@H]1CC(=O)[C@]2(C)[C@H]3CC[C@]4(C)[C@](O)([C@@](C)(O)C5CC(C)=C(C)C(=O)O5)[C@@H](O)C[C@@]4(O)[C@@H]3C[C@H]3O[C@]32C1 (stereo partly specified) [WITHANGULATIN H]
EC50 (1A9): 3.7 µg/mL (≈ 6.92 µM)
EC50 (HCT-116): 9.2 µg/mL (≈ 17.2 µM)
EC50 (LNCaP): 9.6 µg/mL (≈ 18 µM)
